Experimental data taken from ChEMBL document CHEMBL4364254 (J Med Chem, 2019).
pEC50, pIC50: −log10 of the molar value. The source made the active and inactive calls. The calls are words filed in the database; no cut-off is given here.

Key:
[1] = biological target: Sodium-dependent dopamine transporter (Homo sapiens, UniProt Q01959); assay: Displacement of [3H]BTCP from recombinant human dopamine transporter after 120 mins by scintillation counting analysis
[2] = biological target: cGMP-inhibited 3',5'-cyclic phosphodiesterase 3A (Homo sapiens, UniProt Q14432); assay: Activity at human recombinant PDE3A using [3H]cAMP as substrate measured after 15 mins by scintillation counting analysis
[3] = biological target: Androgen receptor (Homo sapiens, UniProt P10275); assay: Displacement of [3H]methyltrienolone from recombinant human AR after 1440 mins by scintillation counting analysis
[4] = biological target: 3',5'-cyclic-AMP phosphodiesterase 4D (Homo sapiens, UniProt Q08499); assay: Activity at human recombinant PDE4D2 using [3H]cAMP as substrate measured after 20 mins by scintillation counting analysis
[5] = biological target: Kappa-type opioid receptor (Homo sapiens, UniProt P41145); assay: Displacement of [3H]U69593 from recombinant human KOR after 60 mins by scintillation counting analysis
[6] = biological target: D(2) dopamine receptor (Homo sapiens, UniProt P14416); assay: Displacement of [3H]7-OH-DPAT from recombinant human D2s receptor after 60 mins by scintillation counting analysis
[7] = biological target: Acetylcholinesterase (Homo sapiens, UniProt P22303); assay: Activity at human recombinant ACHE using acetylthiocholine as substrate measured after 30 mins by spectrophotometric assay
[8] = test system: Mus musculus; assay: Anti-hepatosteatosis activity in ethanol-induced C57BL/6 mouse model of hepatic steatosis assessed as reduction in liver weight at 0.3 mg/kg, po administered once daily via gavage for last 2 weeks of study measured post-last dose; assay type: functional, organism-based
Procedure, shortened: (§1)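 Female C57BL/6J mice (9 weeks old, 19–21 g) were kept on Lieber–DeCarli liquid diet, with ethanol raised from 1 to 5% (v/v) over 15 d and then held for 4 weeks, pair-fed. Dosing was 0.03, 0.1 or 0.3 mg/kg by oral gavage once daily for the last 2 weeks, in 0.5% Na-CMC/1% NMP/0.3% Tween 80. Read-outs were Oil Red O on 10 μm liver sections imaged at 10× and liver weight normalized to brain weight. n = 6–10 per group; t test versus ethanol + vehicle.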

[9] = biological target: Alpha-1A adrenergic receptor (Homo sapiens, UniProt P35348); assay: Displacement of [3H]prazosin from recombinant human alpha 1A adrenoceptor after 60 mins by scintillation counting analysis
[10] = Half life in Sprague-Dawley rat plasma at 1 mg/kg, po by LC-MS/MS analysis; assay type: ADME, organism-based
[11] = biological target: Prostaglandin G/H synthase 1 (Homo sapiens, UniProt P23219); assay: Activity at human recombinant COX1 using arachidonic acid as substrate measured after 3 mins by ADHP reagent based fluorescence assay
[12] = biological target: Sodium-dependent serotonin transporter (Homo sapiens, UniProt P31645); assay: Displacement of [3H]imipramine from recombinant human serotonin transporter after 120 mins by scintillation counting analysis
[13] = biological target: Mu-type opioid receptor (Homo sapiens, UniProt P35372); assay: Displacement of [3H]DAMGO from recombinant human MOR after 120 mins by scintillation counting analysis
[14] = biological target: Cholecystokinin receptor type A (Homo sapiens, UniProt P32238); assay: Displacement of [125I]CCK-8s from recombinant human CCK1 receptor after 60 mins by scintillation counting analysis
[15] = biological target: Tyrosine-protein kinase Lck (Homo sapiens, UniProt P06239); assay: Activity at recombinant human LCK using Ulight-Poly GAT[EAY(1:1:1)]n as substrate measured after 10 mins by LANCE assay
[16] = biological target: Alpha-2A adrenergic receptor (Homo sapiens, UniProt P08913); assay: Displacement of [3H]RX 821002 from recombinant human alpha 2A adrenoceptor after 60 mins by scintillation counting analysis
[17] = biological target: Prostaglandin G/H synthase 2 (Homo sapiens, UniProt P35354); assay: Activity at human recombinant COX2 using arachidonic acid as substrate measured after 5 mins by ADHP reagent based fluorescence assay
[18] = biological target: Beta-2 adrenergic receptor (Homo sapiens, UniProt P07550); assay: Displacement of [3H](-)CGP12177 from recombinant human beta2 adrenergic receptor after 120 mins by scintillation counting analysis
[19] = biological target: 5-hydroxytryptamine receptor 2A (Homo sapiens, UniProt P28223); assay: Displacement of [125I](+/-)DOI from recombinant human 5HT2A receptor after 60 mins by scintillation counting analysis
[20] = biological target: Beta-1 adrenergic receptor (Homo sapiens, UniProt P08588); assay: Displacement of [3H](-)CGP12177 from recombinant human beta1 adrenergic receptor after 60 mins by scintillation counting analysis
[21] = biological target: Sodium-dependent noradrenaline transporter (Homo sapiens, UniProt P23975); assay: Displacement of [3H]nisoxetine from recombinant human norepinephrine transporter after 120 mins by scintillation counting analysis
[22] = biological target: Glucocorticoid receptor (Homo sapiens, UniProt P04150); assay: Displacement of [3H]dexamethasone from recombinant human GR after 360 mins by scintillation counting analysis
[23] = biological target: Amine oxidase [flavin-containing] A (Rattus norvegicus, UniProt P21396); assay: Displacement of [3H]Ro41-1049 from rat brain MAOA after 60 mins by scintillation counting analysis
[24] = biological target: Muscarinic acetylcholine receptor M1 (Homo sapiens, UniProt P11229); assay: Displacement of [3H]pirenzepine from recombinant human M1 receptor after 60 mins by scintillation counting analysis
[25] = biological target: Endothelin-1 receptor (Homo sapiens, UniProt P25101); assay: Displacement of [125I]endothelin-1 from recombinant human ETA receptor after 120 mins by scintillation counting analysis
[26] = test system: Mus musculus; assay: Anti-hepatosteatosis activity in ethanol-induced C57BL/6 mouse model of hepatic steatosis assessed as reduction in hepatic lipid accumulation at 0.03 to 0.3 mg/kg, po administered once daily via gavage for last 2 weeks of study measured post-last dose by oil red O staining-based light microscopic analysis; assay type: functional, organism-based; procedure, shortened: as §1
[27] = biological target: 5-hydroxytryptamine receptor 2B (Homo sapiens, UniProt P41595); assay: Displacement of [125I](+/-)DOI from recombinant human 5HT2B receptor after 60 mins by scintillation counting analysis
[28] = biological target: Adenosine receptor A2a (Homo sapiens, UniProt P29274); assay: Displacement of [3H]CGS21680 from recombinant human adenosine A2A receptor after 120 mins by scintillation counting analysis

Chain of Prostaglandin G/H synthase 1 (P23219 whole entry): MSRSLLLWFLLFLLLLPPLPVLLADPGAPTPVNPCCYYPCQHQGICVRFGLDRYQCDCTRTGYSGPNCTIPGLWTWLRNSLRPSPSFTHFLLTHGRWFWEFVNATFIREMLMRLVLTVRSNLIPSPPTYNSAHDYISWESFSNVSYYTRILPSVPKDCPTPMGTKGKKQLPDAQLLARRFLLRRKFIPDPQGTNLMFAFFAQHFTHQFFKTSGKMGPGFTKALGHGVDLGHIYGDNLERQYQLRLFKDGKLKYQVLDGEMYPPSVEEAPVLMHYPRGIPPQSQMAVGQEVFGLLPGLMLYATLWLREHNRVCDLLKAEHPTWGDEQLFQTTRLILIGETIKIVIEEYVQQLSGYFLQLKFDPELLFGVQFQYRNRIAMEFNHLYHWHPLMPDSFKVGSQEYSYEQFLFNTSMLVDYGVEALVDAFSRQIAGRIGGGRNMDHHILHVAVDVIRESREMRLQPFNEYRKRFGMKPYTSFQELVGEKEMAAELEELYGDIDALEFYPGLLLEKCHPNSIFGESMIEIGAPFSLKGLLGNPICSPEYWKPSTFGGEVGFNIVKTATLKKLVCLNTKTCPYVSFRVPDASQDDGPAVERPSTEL
Chain of Amine oxidase [flavin-containing] A (P21396 whole entry): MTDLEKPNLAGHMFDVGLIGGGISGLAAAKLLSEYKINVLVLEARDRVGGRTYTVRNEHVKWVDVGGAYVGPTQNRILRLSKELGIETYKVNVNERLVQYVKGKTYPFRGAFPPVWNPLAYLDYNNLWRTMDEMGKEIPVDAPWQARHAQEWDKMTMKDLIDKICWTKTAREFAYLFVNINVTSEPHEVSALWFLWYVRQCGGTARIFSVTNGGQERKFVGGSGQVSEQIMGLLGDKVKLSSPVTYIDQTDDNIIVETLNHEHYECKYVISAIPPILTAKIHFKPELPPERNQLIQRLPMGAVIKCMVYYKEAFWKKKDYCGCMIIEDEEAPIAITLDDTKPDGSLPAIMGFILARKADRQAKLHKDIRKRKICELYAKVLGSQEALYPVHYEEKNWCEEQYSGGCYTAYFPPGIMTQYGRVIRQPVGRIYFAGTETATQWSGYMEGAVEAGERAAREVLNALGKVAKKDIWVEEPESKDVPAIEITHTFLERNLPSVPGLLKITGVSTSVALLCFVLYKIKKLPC
Chain of Alpha-2A adrenergic receptor (P08913 whole entry): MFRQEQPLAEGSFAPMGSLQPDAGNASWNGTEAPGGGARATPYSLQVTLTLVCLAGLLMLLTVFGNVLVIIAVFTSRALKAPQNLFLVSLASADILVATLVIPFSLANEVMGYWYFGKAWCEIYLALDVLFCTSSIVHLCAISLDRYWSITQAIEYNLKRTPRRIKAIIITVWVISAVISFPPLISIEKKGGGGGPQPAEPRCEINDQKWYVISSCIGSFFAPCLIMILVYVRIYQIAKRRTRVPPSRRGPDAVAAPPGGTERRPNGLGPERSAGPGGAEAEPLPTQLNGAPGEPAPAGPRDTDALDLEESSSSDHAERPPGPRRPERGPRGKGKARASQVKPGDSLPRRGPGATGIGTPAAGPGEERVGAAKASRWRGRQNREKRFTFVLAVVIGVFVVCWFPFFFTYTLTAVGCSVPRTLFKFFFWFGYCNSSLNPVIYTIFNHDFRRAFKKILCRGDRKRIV
Chain of Alpha-1A adrenergic receptor (P35348 whole entry): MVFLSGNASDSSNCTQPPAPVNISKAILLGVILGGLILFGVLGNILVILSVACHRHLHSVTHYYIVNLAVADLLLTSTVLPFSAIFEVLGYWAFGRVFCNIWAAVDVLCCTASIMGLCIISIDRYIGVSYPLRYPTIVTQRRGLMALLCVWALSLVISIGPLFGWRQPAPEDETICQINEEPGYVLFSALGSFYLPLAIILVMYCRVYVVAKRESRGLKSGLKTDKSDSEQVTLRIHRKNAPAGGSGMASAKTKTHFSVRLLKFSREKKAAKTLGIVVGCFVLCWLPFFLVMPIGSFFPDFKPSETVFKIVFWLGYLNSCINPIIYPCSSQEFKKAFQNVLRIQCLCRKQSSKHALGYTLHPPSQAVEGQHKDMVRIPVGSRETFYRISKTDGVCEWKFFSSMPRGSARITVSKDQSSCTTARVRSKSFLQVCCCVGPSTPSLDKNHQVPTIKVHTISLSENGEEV
Chain of Kappa-type opioid receptor (P41145 whole entry): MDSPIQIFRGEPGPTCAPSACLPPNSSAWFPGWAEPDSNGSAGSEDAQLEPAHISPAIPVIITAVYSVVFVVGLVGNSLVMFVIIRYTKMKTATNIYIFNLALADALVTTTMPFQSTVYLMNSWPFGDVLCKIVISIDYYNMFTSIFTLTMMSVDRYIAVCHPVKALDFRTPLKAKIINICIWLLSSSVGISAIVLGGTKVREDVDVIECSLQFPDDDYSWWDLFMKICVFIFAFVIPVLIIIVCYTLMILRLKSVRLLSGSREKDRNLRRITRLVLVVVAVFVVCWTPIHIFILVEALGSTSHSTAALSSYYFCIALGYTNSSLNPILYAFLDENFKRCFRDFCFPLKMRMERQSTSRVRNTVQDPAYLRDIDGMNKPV
Chain of Androgen receptor (P10275 whole entry): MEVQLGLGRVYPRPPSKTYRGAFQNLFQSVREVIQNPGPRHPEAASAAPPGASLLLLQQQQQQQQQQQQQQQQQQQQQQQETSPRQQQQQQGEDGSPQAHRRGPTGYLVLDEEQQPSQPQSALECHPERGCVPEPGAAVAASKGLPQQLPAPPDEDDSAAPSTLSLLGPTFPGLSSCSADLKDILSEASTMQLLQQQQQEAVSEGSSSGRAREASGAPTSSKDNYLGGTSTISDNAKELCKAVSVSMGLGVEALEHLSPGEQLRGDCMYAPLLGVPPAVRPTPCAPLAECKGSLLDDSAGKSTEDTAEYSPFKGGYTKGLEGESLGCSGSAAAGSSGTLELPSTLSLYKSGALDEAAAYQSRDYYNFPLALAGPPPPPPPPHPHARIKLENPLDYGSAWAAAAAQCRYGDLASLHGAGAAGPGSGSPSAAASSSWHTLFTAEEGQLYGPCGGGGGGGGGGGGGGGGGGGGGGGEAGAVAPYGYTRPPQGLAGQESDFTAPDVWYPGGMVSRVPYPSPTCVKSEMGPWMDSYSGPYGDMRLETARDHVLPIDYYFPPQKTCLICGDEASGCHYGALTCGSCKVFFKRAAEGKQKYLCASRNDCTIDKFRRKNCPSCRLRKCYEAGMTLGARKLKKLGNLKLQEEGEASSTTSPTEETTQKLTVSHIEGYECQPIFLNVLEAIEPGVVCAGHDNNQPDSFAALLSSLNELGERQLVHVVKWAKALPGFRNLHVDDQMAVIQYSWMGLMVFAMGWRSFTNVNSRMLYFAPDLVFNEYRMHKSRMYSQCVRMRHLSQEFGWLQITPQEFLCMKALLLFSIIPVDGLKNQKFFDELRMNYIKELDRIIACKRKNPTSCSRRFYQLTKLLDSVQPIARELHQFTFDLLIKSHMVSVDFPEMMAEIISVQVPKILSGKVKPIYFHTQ
Chain of Glucocorticoid receptor (P04150 whole entry): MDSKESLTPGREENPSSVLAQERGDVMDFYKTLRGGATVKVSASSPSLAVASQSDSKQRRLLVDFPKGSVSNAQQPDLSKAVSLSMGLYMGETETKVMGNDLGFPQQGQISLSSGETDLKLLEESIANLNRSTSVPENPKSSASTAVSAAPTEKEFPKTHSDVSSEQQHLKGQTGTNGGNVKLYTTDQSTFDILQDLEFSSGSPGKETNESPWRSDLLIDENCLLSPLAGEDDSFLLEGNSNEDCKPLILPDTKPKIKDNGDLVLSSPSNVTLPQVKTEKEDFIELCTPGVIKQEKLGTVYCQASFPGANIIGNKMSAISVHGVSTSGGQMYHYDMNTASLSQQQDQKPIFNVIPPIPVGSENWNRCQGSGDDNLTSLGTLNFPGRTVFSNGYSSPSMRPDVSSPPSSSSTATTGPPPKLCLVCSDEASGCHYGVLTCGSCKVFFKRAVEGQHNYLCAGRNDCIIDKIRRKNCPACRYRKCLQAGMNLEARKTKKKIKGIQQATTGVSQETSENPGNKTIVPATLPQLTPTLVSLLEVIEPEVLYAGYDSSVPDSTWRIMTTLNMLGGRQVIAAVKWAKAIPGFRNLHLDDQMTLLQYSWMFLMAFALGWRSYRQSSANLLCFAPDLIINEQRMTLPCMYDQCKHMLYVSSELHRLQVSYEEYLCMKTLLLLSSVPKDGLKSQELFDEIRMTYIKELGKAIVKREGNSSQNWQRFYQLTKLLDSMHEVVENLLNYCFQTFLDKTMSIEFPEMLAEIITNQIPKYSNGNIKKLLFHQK
Chain of Tyrosine-protein kinase Lck (P06239 whole entry): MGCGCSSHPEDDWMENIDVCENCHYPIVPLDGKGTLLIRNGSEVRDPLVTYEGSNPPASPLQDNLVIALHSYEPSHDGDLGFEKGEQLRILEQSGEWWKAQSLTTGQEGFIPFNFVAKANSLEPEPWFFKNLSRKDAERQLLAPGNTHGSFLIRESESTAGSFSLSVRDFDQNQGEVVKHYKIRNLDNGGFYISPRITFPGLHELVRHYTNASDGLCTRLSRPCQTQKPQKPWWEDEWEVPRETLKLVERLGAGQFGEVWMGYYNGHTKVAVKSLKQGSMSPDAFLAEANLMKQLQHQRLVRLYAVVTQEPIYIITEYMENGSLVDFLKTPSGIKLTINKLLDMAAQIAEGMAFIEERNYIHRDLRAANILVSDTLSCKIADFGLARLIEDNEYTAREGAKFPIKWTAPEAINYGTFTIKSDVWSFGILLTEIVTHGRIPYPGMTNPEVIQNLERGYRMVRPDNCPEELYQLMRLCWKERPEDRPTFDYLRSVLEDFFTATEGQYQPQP

Compound `O=C(Nc1ccc(OC(F)F)nc1)NC1CCN(c2ncnc3c2nc(-c2ccccc2Cl)n3-c2ccc(Cl)cc2)CC1` has a pEC50 [1] of under 5.00, a pIC50 [1] of under 5.00 and a pEC50 [2] of under 5.00. The pIC50 [2] was under 5.00, the pEC50 [3] was under 5.00 and the pIC50 [3] was under 5.00. It also gave a pEC50 [4] of under 5.00, a pIC50 [4] of under 5.00 and a pEC50 [5] of under 5.00. It also gave a pIC50 [5] of under 5.00, a pEC50 [6] of under 5.00 and a pIC50 [6] of under 5.00. For the same compound, the pEC50 [7] was under 5.00, the pIC50 [7] was under 5.00 and the Activity [8] was “Active”. The pEC50 [9] was under 5.00, the pIC50 [9] was under 5.00 and the half-life [10] was 9.9 h. For the same compound, the pEC50 [11] was under 5.00, the pIC50 [11] was under 5.00 and the pEC50 [12] was under 5.00. It also gave a pIC50 [12] of under 5.00, a pEC50 [13] of under 5.00 and a pIC50 [13] of under 5.00. It also gave a pEC50 [14] of under 5.00, a pIC50 [14] of under 5.00 and a pEC50 [15] of under 5.00. It also gave a pIC50 [15] of under 5.00, a pEC50 [16] of under 5.00 and a pIC50 [16] of under 5.00. It also gave a pEC50 [17] of under 5.00, a pIC50 [17] of under 5.00 and a pEC50 [18] of under 5.00. The pIC50 [18] was under 5.00, the pEC50 [19] was under 5.00 and the pIC50 [19] was under 5.00. For the same compound, the pEC50 [20] was under 5.00, the pIC50 [20] was under 5.00 and the pEC50 [21] was under 5.00. For the same compound, the pIC50 [21] was under 5.00, the pEC50 [22] was under 5.00 and the pIC50 [22] was under 5.00. For the same compound, the pEC50 [23] was under 5.00, the pIC50 [23] was under 5.00 and the pEC50 [24] was under 5.00. The pIC50 [24] was under 5.00, the pEC50 [25] was under 5.00 and the pIC50 [25] was under 5.00. The Activity [26] was “Active”, the pEC50 [27] was under 5.00 and the pIC50 [27] was under 5.00. The pEC50 [28] was under 5.00 and the pIC50 [28] was under 5.00.
